Assay results reported in ChEMBL document CHEMBL2331240, “Focused library development of 2-phenylacrylamides as broad spectrum cytotoxic agents” (2013).
Active and inactive are the calls of the source. No cut-off for these calls is given here.

Experiments:
SJ-G2 = assay: Cytotoxicity against human SJ-G2 cells assessed as growth inhibition at 25 uM measured after 72 hrs by MTT assay; assay type: functional, cell-based
Procedure, shortened: (§1)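 Log-phase cells were plated in duplicate at 2500–4000 cells/well in DMEM with 10% FBS, glutamine and antibiotics, at 37 °C under 5% CO2. Drug was added 24 h after plating from a 40 mM DMSO stock, to a final 25 μM. After 72 h exposure, MTT was read at 540 nm and % growth inhibition was calculated, with 100% meaning total growth inhibition.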

MIA = assay: Cytotoxicity against human MIA cells assessed as growth inhibition at 25 uM measured after 72 hrs by MTT assay; assay type: functional; procedure, shortened: as §1
BE(2)-C = assay: (§2) Cytotoxicity against human BE(2)-C cells assessed as growth inhibition at 25 uM measured after 72 hrs by MTT assay; assay type: functional; procedure, shortened: as §1
A-431 [1] = assay: Cytotoxicity against human A431 cells assessed as growth inhibition at 25 uM measured after 72 hrs by MTT assay; assay type: functional, cell-based; procedure, shortened: as §1
DU-145 [2] = assay: Cytotoxicity against human DU145 cells assessed as growth inhibition at 25 uM measured after 72 hrs by MTT assay; assay type: functional, cell-based; procedure, shortened: as §1
A2780 [3] = assay: Cytotoxicity against human A2780 cells assessed as growth inhibition at 25 uM measured after 72 hrs by MTT assay; assay type: functional; procedure, shortened: as §1
NCI-H460 = assay: Cytotoxicity against human H460 cells assessed as growth inhibition at 25 uM measured after 72 hrs by MTT assay; assay type: functional, cell-based; procedure, shortened: as §1
SW480 [4] = assay: Cytotoxicity against human SW480 cells assessed as growth inhibition at 25 uM measured after 72 hrs by MTT assay; assay type: functional; procedure, shortened: as §1
MCF7 [5] = assay: Cytotoxicity against human MCF7 cells assessed as growth inhibition at 25 uM measured after 72 hrs by MTT assay; assay type: functional; procedure, shortened: as §1
HT-29 [6] = assay: Cytotoxicity against human HT-29 cells assessed as growth inhibition at 25 uM measured after 72 hrs by MTT assay; assay type: functional, cell-based; procedure, shortened: as §1
SMA = assay: Cytotoxicity against mouse SMA cells assessed as growth inhibition at 25 uM measured after 72 hrs by MTT assay
[7] = Cytotoxicity against human MIA cells assessed as growth inhibition at 100 uM measured after 72 hrs by MTT assay; assay type: functional; settings: read-out: GI
[8] = Cytotoxicity against human SJ-G2 cells assessed as growth inhibition at 100 uM measured after 72 hrs by MTT assay; assay type: functional; settings: SJ-G2, 72 h, read-out: GI
DU-145 [9] = assay: Cytotoxicity against human DU145 cells assessed as growth inhibition at 100 uM measured after 72 hrs by MTT assay; assay type: functional; settings: DU-145, 72 h, read-out: GI
[10] = Cytotoxicity against human BE(2)-C cells assessed as growth inhibition at 100 uM measured after 72 hrs by MTT assay; assay type: functional; settings: read-out: GI
A-431 [11] = assay: Cytotoxicity against human A431 cells assessed as growth inhibition at 100 uM measured after 72 hrs by MTT assay; assay type: functional; settings: A-431, 72 h, read-out: GI
A2780 [12] = assay: Cytotoxicity against human A2780 cells assessed as growth inhibition at 100 uM measured after 72 hrs by MTT assay; assay type: functional; settings: A2780, 72 h, read-out: GI
[13] = Cytotoxicity against human H460 cells assessed as growth inhibition at 100 uM measured after 72 hrs by MTT assay; assay type: functional; settings: NCI-H460, 72 h, read-out: GI
SW480 [14] = assay: Cytotoxicity against human SW480 cells assessed as growth inhibition at 100 uM measured after 72 hrs by MTT assay; assay type: functional; settings: SW480, 72 h, read-out: GI
MCF7 [15] = assay: Cytotoxicity against human MCF7 cells assessed as growth inhibition at 100 uM measured after 72 hrs by MTT assay; assay type: functional; settings: MCF7, 72 h, read-out: GI
HT-29 [16] = assay: Cytotoxicity against human HT-29 cells assessed as growth inhibition at 100 uM measured after 72 hrs by MTT assay; assay type: functional; settings: HT-29, 72 h, read-out: GI
[17] = Cytotoxicity against human SJ-G2 cells assessed as growth inhibition measured after 72 hrs by MTT assay; assay type: functional; settings: SJ-G2, 72 h
Procedure, shortened: (§3)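 Cells in log phase were seeded in duplicate at 2500–4000 cells/well in supplemented DMEM (37 °C, 5% CO2). Drug from a 40 mM DMSO stock was added on day 0, 24 h post-plating. Read-out was MTT absorbance at 540 nm after 72 h.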

[18] = Cytotoxicity against human MIA cells assessed as growth inhibition measured after 72 hrs by MTT assay; assay type: functional; procedure, shortened: as §3
DU-145 [19] = assay: Cytotoxicity against human DU145 cells assessed as growth inhibition measured after 72 hrs by MTT assay; assay type: functional; settings: DU-145, 72 h; procedure, shortened: as §3
[20] = Cytotoxicity against human BE(2)-C cells assessed as growth inhibition measured after 72 hrs by MTT assay; assay type: functional; procedure, shortened: as §3
[21] = Cytotoxicity against human H460 cells assessed as growth inhibition measured after 72 hrs by MTT assay; assay type: functional; settings: NCI-H460, 72 h; procedure, shortened: as §3
A-431 [22] = assay: Cytotoxicity against human A431 cells assessed as growth inhibition measured after 72 hrs by MTT assay; assay type: functional; settings: A-431, 72 h; procedure, shortened: as §3
MCF7 [23] = assay: Cytotoxicity against human MCF7 cells assessed as growth inhibition measured after 72 hrs by MTT assay; assay type: functional; settings: MCF7, 72 h; procedure, shortened: as §3
A2780 [24] = assay: Cytotoxicity against human A2780 cells assessed as growth inhibition measured after 72 hrs by MTT assay; assay type: functional; settings: A2780, 72 h; procedure, shortened: as §3
HT-29 [25] = assay: Cytotoxicity against human HT-29 cells assessed as growth inhibition measured after 72 hrs by MTT assay; assay type: functional; settings: HT-29, 72 h; procedure, shortened: as §3
SW480 [26] = assay: Cytotoxicity against human SW480 cells assessed as growth inhibition measured after 72 hrs by MTT assay; assay type: functional; settings: SW480, 72 h; procedure, shortened: as §3
[27] = Cytotoxicity against mouse SMA cells assessed as growth inhibition measured after 72 hrs by MTT assay
[28] = Cytotoxicity against mouse SMA cells assessed as growth inhibition at 100 uM measured after 72 hrs by MTT assay; settings: read-out: GI
[29] = as §2; assay type: functional; settings: read-out: GI; procedure, shortened: as §1

## COc1ccc(/C=C(\C#N)C(=O)c2c[nH]c3ccccc23)cc1
SJ-G2
  growth inhibition (GI): inactive
MIA
  growth inhibition (GI): inactive
BE(2)-C
  growth inhibition (GI): inactive
A-431 [1]
  growth inhibition (GI): inactive
DU-145 [2]
  growth inhibition (GI): inactive
A2780 [3]
  growth inhibition (GI): inactive
NCI-H460
  growth inhibition (GI): inactive
SW480 [4]
  growth inhibition (GI): inactive
MCF7 [5]
  growth inhibition (GI): inactive
HT-29 [6]
  growth inhibition (GI): inactive
SMA
  growth inhibition (GI): inactive

## N#C/C(=C\c1ccc(Cl)cc1)C(=O)c1ccc[nH]1
[7]
  inhibition of growth at 100 µM: 31%
[8]
  inhibition of growth at 100 µM: 31%
DU-145 [9]
  inhibition of growth at 100 µM: 31%
[10]
  inhibition of growth at 100 µM: 31%
A-431 [11]
  inhibition of growth at 100 µM: 31%
A2780 [12]
  inhibition of growth at 100 µM: 31%
[13]
  inhibition of growth at 100 µM: 31%
SW480 [14]
  inhibition of growth at 100 µM: 31%
MCF7 [15]
  inhibition of growth at 100 µM: 31%
HT-29 [16]
  inhibition of growth at 100 µM: 31%
[17]
  GI50: 37 µM
[18]
  GI50: 48 µM
DU-145 [19]
  GI50: 61 µM
[20]
  GI50: 34 µM
[21]
  GI50: 43 µM
A-431 [22]
  GI50: 52 µM
MCF7 [23]
  GI50: 27 µM
A2780 [24]
  GI50: 35 µM
HT-29 [25]
  GI50: 36 µM
SW480 [26]
  GI50: 34 µM
[27]
  GI50: 38 µM
[28]
  inhibition of growth at 100 µM: 31%

## N#C/C(=C\c1ccc(Cl)cc1)C(=O)c1c[nH]c2ccccc12
SJ-G2
  growth inhibition (GI): inactive
MIA
  growth inhibition (GI): inactive
BE(2)-C
  growth inhibition (GI): inactive
A-431 [1]
  growth inhibition (GI): inactive
DU-145 [2]
  growth inhibition (GI): inactive
A2780 [3]
  growth inhibition (GI): inactive
NCI-H460
  growth inhibition (GI): inactive
SW480 [4]
  growth inhibition (GI): inactive
MCF7 [5]
  growth inhibition (GI): inactive
HT-29 [6]
  growth inhibition (GI): inactive
SMA
  growth inhibition (GI): inactive

## COc1ccc(CNC(=O)/C(C#N)=C/c2ccc(O)cc2)cc1
SJ-G2
  growth inhibition (GI): inactive
MIA
  growth inhibition (GI): inactive
BE(2)-C
  growth inhibition (GI): inactive
A-431 [1]
  growth inhibition (GI): inactive
DU-145 [2]
  growth inhibition (GI): inactive
A2780 [3]
  growth inhibition (GI): inactive
NCI-H460
  growth inhibition (GI): inactive
SW480 [4]
  growth inhibition (GI): inactive
MCF7 [5]
  growth inhibition (GI): inactive
HT-29 [6]
  growth inhibition (GI): inactive
SMA
  growth inhibition (GI): inactive

## N#C/C(=C\c1ccc(Cl)c(Cl)c1)C(=O)c1c[nH]c2ccccc12
SJ-G2
  growth inhibition (GI): inactive
MIA
  growth inhibition (GI): inactive
[29]
  inhibition of growth at 25 µM: 33%
A-431 [1]
  growth inhibition (GI): inactive
DU-145 [2]
  growth inhibition (GI): inactive
A2780 [3]; A2780, 72 h, read-out: GI
  inhibition of growth at 25 µM: 32%
NCI-H460
  growth inhibition (GI): inactive
SW480 [4]; SW480, 72 h, read-out: GI
  inhibition of growth at 25 µM: 33%
MCF7 [5]; MCF7, 72 h, read-out: GI
  inhibition of growth at 25 µM: 42%
HT-29 [6]
  growth inhibition (GI): inactive
SMA
  growth inhibition (GI): inactive

## N#C/C(=C\c1ccc(O)cc1)C(=O)c1ccc[nH]1
SJ-G2
  growth inhibition (GI): inactive
MIA
  growth inhibition (GI): inactive
BE(2)-C
  growth inhibition (GI): inactive
A-431 [1]
  growth inhibition (GI): inactive
DU-145 [2]
  growth inhibition (GI): inactive
A2780 [3]
  growth inhibition (GI): inactive
NCI-H460
  growth inhibition (GI): inactive
SW480 [4]
  growth inhibition (GI): inactive
MCF7 [5]
  growth inhibition (GI): inactive
HT-29 [6]
  growth inhibition (GI): inactive
SMA
  growth inhibition (GI): inactive

## Cc1ccc(/C=C(\C#N)C(=O)c2c[nH]c3ccccc23)cc1
SJ-G2
  growth inhibition (GI): inactive
MIA
  growth inhibition (GI): inactive
BE(2)-C
  growth inhibition (GI): inactive
A-431 [1]
  growth inhibition (GI): inactive
DU-145 [2]
  growth inhibition (GI): inactive
A2780 [3]
  growth inhibition (GI): inactive
NCI-H460
  growth inhibition (GI): inactive
SW480 [4]
  growth inhibition (GI): inactive
MCF7 [5]
  growth inhibition (GI): inactive
HT-29 [6]
  growth inhibition (GI): inactive
SMA
  growth inhibition (GI): inactive
